ChEMBL document CHEMBL4715919 (Bioorg Med Chem, 2021)
pIC50: −log10 of the molar value.

Columns and labels:
[1] = Intrinsic clearance in human liver microsomes at 30 uM up to 60 mins by LC-MS/MS analysis; assay type: ADME, Microsome; conditions: read-out: CLH
Outline: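 Compound at 30 μM incubated at 37 °C with human liver microsomes (1 mg/mL protein) in 100 mmol/L phosphate pH 7.4 with 10 mM MgCl₂ and 1 mg/mL NADPH. Sampled at 0, 15, 30 and 60 min, quenched with ice-cold acetonitrile, centrifuged. Parent measured by LC-MS/MS. t1/2 and CLint derived from remaining compound.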

[2] = target: T1, Sodium/glucose cotransporter 2 (Homo sapiens, UniProt P31639); experiment: Inhibition of human SGLT2 expressed in COS7 cells assessed as reduction in [14C]-AMG uptake; assay type: cell-based
T1 sequence (P31639 whole entry): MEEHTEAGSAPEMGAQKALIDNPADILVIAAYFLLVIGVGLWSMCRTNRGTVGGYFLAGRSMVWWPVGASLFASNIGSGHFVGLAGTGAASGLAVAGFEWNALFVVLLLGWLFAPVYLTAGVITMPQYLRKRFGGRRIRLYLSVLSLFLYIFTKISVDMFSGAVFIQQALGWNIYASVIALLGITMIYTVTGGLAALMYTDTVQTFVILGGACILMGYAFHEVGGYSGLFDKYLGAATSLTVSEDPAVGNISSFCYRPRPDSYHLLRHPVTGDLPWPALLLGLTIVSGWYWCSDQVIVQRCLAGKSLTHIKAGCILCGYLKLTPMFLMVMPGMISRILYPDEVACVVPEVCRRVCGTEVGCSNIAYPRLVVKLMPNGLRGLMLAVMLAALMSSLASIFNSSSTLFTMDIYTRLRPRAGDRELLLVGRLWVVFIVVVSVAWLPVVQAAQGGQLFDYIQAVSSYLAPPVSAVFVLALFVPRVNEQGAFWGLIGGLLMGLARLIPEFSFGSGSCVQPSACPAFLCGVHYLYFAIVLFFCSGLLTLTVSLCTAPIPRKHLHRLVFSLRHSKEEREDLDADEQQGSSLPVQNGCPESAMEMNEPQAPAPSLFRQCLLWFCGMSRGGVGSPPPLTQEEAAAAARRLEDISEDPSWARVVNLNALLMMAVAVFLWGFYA
Outline: (§1)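 Human SGLT2 expression plasmid transfected into COS-7 cells. Uptake of [¹⁴C]-α-methyl-D-glucopyranoside (AMG) measured with 0.3 mM AMG in uptake buffer. […] Mean ± SEM of at least three independent experiments.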

[3] = Intrinsic clearance in rat intestinal S9 fraction at 10 uM up to 60 min in presence of NADPH by LC-MS/MS analysis
[4] = Oral bioavailability in rat assessed as ratio of AUC at 3 mg/kg up to 360 mins by LC-MS/MS analysis; assay type: ADME, organism-based; conditions: in vivo
Outline: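 Rat oral dosing at 3 mg/kg in 0.5% methyl cellulose, with iv dosing at 1 mg/kg in 20% DMA/80% saline. Jugular blood sampled from 5 to 360 min, plasma quantified by LC-MS/MS. F is the ratio of oral AUC to iv AUC. For the ester prodrug, AUC of the parent glucoside after prodrug dosing is compared with iv parent.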

[5] = Apparent permeability of compound in human Caco-2 cells by LC-MS/MS analysis; assay type: ADME, cell-based
Outline: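 Caco-2 cells seeded at 1.0 × 10⁵ cells/well on polycarbonate inserts (0.3 cm², 1 μm pores). After 60 min at 37 °C in 5% CO₂, buffer sampled from the opposite side. Compound measured by LC-MS/MS. Papp in 10^-6 cm/s.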

[6] = AUC(0 to t) in rat at 3 mg/kg, po up to 360 mins by LC-MS/MS analysis; assay type: ADME, organism-based; parameters: route oral, dose 3 mg/kg, time <=360; conditions: in vivo
Outline: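 Rats dosed once orally at 3 mg/kg (5 mL/kg) as a suspension in 0.5 w/v% methyl cellulose 400. Jugular vein blood drawn at 5, 10, 15, 30, 60, 120, 240 and 360 min. Plasma levels measured by LC-MS/MS. AUC taken to the last observation point. Mean ± SD.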

[7] = target: T1, Sodium/glucose cotransporter 2; experiment: Inhibition of human SGLT2 expressed in COS7 cells; assay type: cell-based; outline: as §1

| pIC50 [2] | other results | Compound |
| --- | --- | --- |
| 7.36 | microsomal CLint at 30 µM [1]: 4.15 µL/min/mg | CCn1nc(O[C@@H]2O[C@H](CO)[C@@H](O)[C@H](O)[C@H]2O)c(Cc2ccc(OC(C)C)cc2)c1C |
| 7.91 |  | Cc1ccc(Cc2c(O[C@@H]3O[C@H](CO)[C@@H](O)[C@H](O)[C@H]3O)n[nH]c2C)cc1 |
| 7.29 | microsomal CLint at 10 µM [3]: 4.8 µL/min/mg | CCc1[nH]nc(O[C@@H]2O[C@H](CO)[C@@H](O)[C@H](O)[C@H]2O)c1Cc1ccc(SC)cc1 |
| 5.40 |  | Cc1[nH]nc(O[C@@H]2O[C@H](CO)[C@@H](O)[C@H](O)[C@H]2O)c1CCCc1ccccc1 |
| 7.79 |  | Cc1[nH]nc(O[C@@H]2O[C@H](CO)[C@@H](O)[C@H](O)[C@H]2O)c1Cc1ccc(C(C)C)cc1 |
| 7.18 | microsomal CLint at 30 µM [1]: 6.75 µL/min/mg | CCCn1nc(O[C@@H]2O[C@H](CO)[C@@H](O)[C@H](O)[C@H]2O)c(Cc2ccc(OC(C)C)cc2)c1C |
| 7.97 |  | CCOc1ccc(Cc2c(O[C@@H]3O[C@H](CO)[C@@H](O)[C@H](O)[C@H]3O)n[nH]c2C)cc1 |
| 7.07 |  | OC[C@H]1O[C@@H](Oc2n[nH]c3cccc(CCc4ccccc4)c23)[C@H](O)[C@@H](O)[C@@H]1O |
| 6.81 | microsomal CLint at 10 µM [3]: 4.6 µL/min/mg | CSc1ccc(Cc2c(O[C@@H]3O[C@H](CO)[C@@H](O)[C@H](O)[C@H]3O)n[nH]c2C(C)C)cc1 |
| 6.74 |  | Cc1[nH]nc(O[C@@H]2O[C@H](CO)[C@@H](O)[C@H](O)[C@H]2O)c1Cc1ccccc1 |
| 8.00 | microsomal CLint at 10 µM [3]: 4.1 µL/min/mg; bioavailability [4]: 0.43%; microsomal CLint at 30 µM [1]: 1.44 µL/min/mg; Papp [5]: 1.02 ×10⁻⁶ cm/s; AUC(0-t) at 6 h [6]: 6.42 ng·h/mL | Cc1[nH]nc(O[C@@H]2O[C@H](CO)[C@@H](O)[C@H](O)[C@H]2O)c1Cc1ccc(OC(C)C)cc1 |
| < 6.00 |  | Cc1nn(C)c(O[C@@H]2O[C@H](CO)[C@@H](O)[C@H](O)[C@H]2O)c1Cc1ccc(OC(C)C)cc1 |
| 8.06 |  | CCCc1ccc(Cc2c(O[C@@H]3O[C@H](CO)[C@@H](O)[C@H](O)[C@H]3O)n[nH]c2C)cc1 |
| 6.96 | microsomal CLint at 30 µM [1]: 3.73 µL/min/mg | Cc1c(Cc2ccc(OC(C)C)cc2)c(O[C@@H]2O[C@H](CO)[C@@H](O)[C@H](O)[C@H]2O)nn1C |
| 7.74 | microsomal CLint at 10 µM [3]: 3.9 µL/min/mg; bioavailability [4]: 3.23%; microsomal CLint at 30 µM [1]: 0.85 µL/min/mg; Papp [5]: 3.16 ×10⁻⁶ cm/s; AUC(0-t) at 6 h [6]: 27.9 ng·h/mL | Cc1c(Cc2ccc(OC(C)C)cc2)c(O[C@@H]2O[C@H](CO)[C@@H](O)[C@H](O)[C@H]2O)nn1C(C)C [REMOGLIFLOZIN] |
| 7.91 |  | COc1ccc(Cc2c(O[C@@H]3O[C@H](CO)[C@@H](O)[C@H](O)[C@H]3O)n[nH]c2C)cc1 |
| 6.04 |  | Cc1ccccc1Cc1c(O[C@@H]2O[C@H](CO)[C@@H](O)[C@H](O)[C@H]2O)n[nH]c1C |
| 7.81 |  | CCCOc1ccc(Cc2c(O[C@@H]3O[C@H](CO)[C@@H](O)[C@H](O)[C@H]3O)n[nH]c2C)cc1 |
| 6.12 |  | Cc1cccc(Cc2c(O[C@@H]3O[C@H](CO)[C@@H](O)[C@H](O)[C@H]3O)n[nH]c2C)c1 |
| 8.41 |  | CCc1ccc(Cc2c(O[C@@H]3O[C@H](CO)[C@@H](O)[C@H](O)[C@H]3O)n[nH]c2C)cc1 |
| 7.79 | microsomal CLint at 10 µM [3]: 73.2 µL/min/mg | CSc1ccc(Cc2c(O[C@@H]3O[C@H](CO)[C@@H](O)[C@H](O)[C@H]3O)n[nH]c2C(F)(F)F)cc1 |
| 5.60 | microsomal CLint at 10 µM [3]: 3.4 µL/min/mg; bioavailability [4]: 5.79%; Papp [5]: 4.29 ×10⁻⁶ cm/s | CCOC(=O)OC[C@H]1O[C@@H](Oc2nn(C(C)C)c(C)c2Cc2ccc(OC(C)C)cc2)[C@H](O)[C@@H](O)[C@@H]1O [REMOGLIFLOZIN ETABONATE] |
| 8.31 | microsomal CLint at 10 µM [3]: 3.2 µL/min/mg | CSc1ccc(Cc2c(O[C@@H]3O[C@H](CO)[C@@H](O)[C@H](O)[C@H]3O)n[nH]c2C)cc1 |
|  | pIC50 [7]: < 3.00 | CSc1ccc(Cc2c(C(F)(F)F)n[nH]c2O)cc1 |
| 5.28 |  | Cc1[nH]nc(O[C@@H]2O[C@H](CO)[C@@H](O)[C@H](O)[C@H]2O)c1CCc1ccccc1 |
